Screening results deposited in PubChem BioAssay by The Scripps Research Institute Molecular Screening Center.
ABHD4 inh: inhibits mouse alpha/beta hydrolase domain 4; inhibition, % at 8.92 µM; hit rate 0.54% among 370,000; purified mABHD4, FP-Rh probe fluorescence polarization; Q8VD66;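 active = inhibition exceeding the mean over every tested compound plus 3 SD, cut at about 30% in these data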;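 note: 0% = plate median of compound wells and 100% = S159A mutant with DMSO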
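Test system: mABHD4 protein; Read-out basis: % inhibition; Incubation: 45 min + 60 min at 25 °C; Repeats: single replicate; Technique: fluorescence polarization with parallel and perpendicular emission, 525/598 nm; Compound: 8.92 µM, single dose; Benchmarks: full inhibition S159A mutant plus DMSO, zero as sample-well median.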
HTRA1 inhibitor: HTRA1 (human) protease inhibition | AID 504803 | Q92743 | inhibition, % at 5.96 µM | hit rate 0.5% among 340,000 | recombinant HTRA1, FP-rhodamine activity-based probe, fluorescence polarization; in the data active = inhibition above about 36%;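 note: 0% = enzyme with DMSO and 100% = wells lacking enzyme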
Target sequence (Q92743 whole entry, looked up): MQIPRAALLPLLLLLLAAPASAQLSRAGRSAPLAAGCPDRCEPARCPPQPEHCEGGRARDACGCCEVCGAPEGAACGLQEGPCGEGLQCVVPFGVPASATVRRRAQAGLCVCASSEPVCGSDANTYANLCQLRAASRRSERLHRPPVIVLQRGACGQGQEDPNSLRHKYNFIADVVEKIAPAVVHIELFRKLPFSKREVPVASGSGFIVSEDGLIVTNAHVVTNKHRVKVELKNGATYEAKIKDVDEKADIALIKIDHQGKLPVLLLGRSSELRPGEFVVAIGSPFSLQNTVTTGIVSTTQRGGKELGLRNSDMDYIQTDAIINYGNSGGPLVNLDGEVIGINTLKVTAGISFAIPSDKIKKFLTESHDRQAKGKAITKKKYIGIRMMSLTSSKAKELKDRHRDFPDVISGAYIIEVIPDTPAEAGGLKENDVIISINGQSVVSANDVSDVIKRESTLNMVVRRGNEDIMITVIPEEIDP
TCR-CD3 inh: blocks the human TCR-CD3 interaction; TAMRA-labeled TCR probe fluorescence, biochemical; AID 651800; inhibition, % at 9.4 µM; hit rate 0.37% among 360,000; in the data active = inhibition above about 19%;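 note: recombinant mutant TCR 2C K166C tagged with TAMRA read by polarization; 0% = receptor in buffer alone and 100% = receptor with positive control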
pPAFAH FP inh: inhibitors of human plasma PAF acetylhydrolase (pPAFAH); Q13093; recombinant pPAFAH, FP-rhodamine probe fluorescence polarization; inhibition, % at 3.39 µM; hit rate 1.5% among 330,000; AID 463082;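 active = inhibition above the mean inhibition across the screen plus 3 SD, cut at about 25% in these data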;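 note: inhibitors block binding of the rhodamine activity-based probe so polarization drops; 0% = enzyme with DMSO and 100% = wells lacking pPAFAH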
SIAE inh: human SIAE inhibition, primary screen; hit rate 0.69% among 370,000; SIAE FP-Rh probe binding, fluorescence polarization; inhibition, % at 9.66 µM; Q9HAT2;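 active = inhibition above a cutoff: mean of compounds within the control limits plus 3 SD of those, cut at about 17% in these data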;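 note: 0% = plate median of compound wells and 100% = probe without SIAE protein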
ABHD4 confirm: ABHD4 (mouse) inhibition, FP confirmation | AID 720658 | hit rate 55% among 1,800 | purified mABHD4, FP-Rh probe fluorescence polarization | shares compounds with ABHD4 inh | inhibition, % at 8.92 µM;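 active = mean inhibition across replicates above the hit cutoff set in the primary screen, cut at about 30% in these data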;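 note: 0% = wild-type ABHD4 with DMSO and 100% = catalytically dead S159A mutant with DMSO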
Numbers without * were called inactive; x = not tested or not shown. Rows were chosen to be rich in hits. Some 2.3% of all compounds tested hit in one or more screens of this group.

SMILES	ABHD4 inh	HTRA1 inhibitor	TCR-CD3 inh	pPAFAH FP inh	SIAE inh	ABHD4 confirm
COc1c(F)c(F)c(C(=O)Nc2ccc(N3CCN(C(C)=O)CC3)c(Cl)c2)c(F)c1F	31*	-3	-2	2	-5	20
Nc1[nH]c(C(=O)c2ccccc2)c(-c2ccc(Cl)cc2)c1C(=O)NCCc1c[nH]c2ccccc12	31*	x	-7	x	10	23
c1ccc(-c2c[nH]c3cccc(C4CCCCC4)c23)cc1	4	x	x	x	8	x
CSc1ccc(C(c2c(C(=O)O)[nH]c3ccccc23)c2c(C(=O)O)[nH]c3ccccc23)cc1	46*	-18	1	29*	5	61*
Cc1cccc2c1c1ccc3c(c1n2C)C(=O)C=CC3=O	48*	31	5	x	-9	71*
COc1ccc(-c2nn(-c3ccccc3)cc2C2CC(c3cccs3)=NN2C(=O)CCCC(=O)O)cc1 (stereo not drawn)	7	-3	-8	7	-3	x
COc1ccc(N2COC3c4cccc5cccc(c45)C32)cc1 (stereo not drawn)	43*	8	0	5	7	-4
CCCCCCCCNS(=O)(=O)CC1NCc2ccccc21 (stereo not drawn)	-3	x	x	x	-3	x
CC1CCN(S(=O)(=O)c2ccc(Cl)cc2)CC1	-3	0	7	6	0	x
c1cc2c(cc1CNc1ccc(N3CCOCC3)cc1)OCO2	30*	30	0	14	12	-15
COCc1cc(N2CCN(C(=O)OC(C)(C)C)C[C@@H]2C)ccc1N1CC[C@H](O)C1	35*	x	6	x	9	14
Cc1ccc(NC(=S)N=Nc2c(O)[nH]c3ccccc23)cc1	9	9	3	9	-6	x
Cc1ccc(C)c(NC(=O)CNS(=O)(=O)c2ccc3[nH]c(=O)oc3c2)c1	8	x	x	x	0	x
O=[N+]([O-])c1cccc(/C=N/Nc2nc(NCc3ccccc3)nc(N3CCOCC3)n2)c1	47*	1	12	-1	2	-10
COc1ccc(S(=O)(=O)Oc2ccc3ccccc3c2)cc1	-17	-19	-1	0	6	x
CCOC(=O)CC1=C(C#N)C(c2cccnc2)C(C(=O)OCC)=C(N)O1 (stereo not drawn)	3	-2	6	5	-3	x
COc1cccc(/C=N/NC(=O)C(=O)N2CCCCCC2)c1OC	0	2	11	5	7	x
O=C(O)c1cc(NN=Nc2ccc(Br)cc2)cc([N+](=O)[O-])c1	68*	-5	5	10	-7	67*
C=CCN1[C@@H](CC(C)C)COc2cccc(N3CCCC3)c2S1(=O)=O	8	x	x	x	3	x
O=C(NNC(=O)c1ccccn1)c1cccc([N+](=O)[O-])c1	32*	-3	2	1	0	8
O=C(/C=C1\C(=O)Nc2ccccc21)/C=C1\C(=O)Nc2ccccc21	41*	25	6	x	19*	24
Fc1cccc2sc(Nc3nc4c(F)cccc4s3)nc12	2	-8	-2	11	0	x
CCOC(=O)c1c(C)oc2c1c(CN1CCN(CCO)CC1)c(O)c1ccccc12	17	2	6	x	6	x
Cc1cc(O)c(-c2cc(O)c(C)cc2O)cc1O	32*	9	5	4	10	26
Cc1cc(C(c2ccc(C)o2)c2ccc(C)o2)c(O)c([N+](=O)[O-])c1	44*	15	-2	17	15	7
SMILES	ABHD4 inh	HTRA1 inhibitor	TCR-CD3 inh	pPAFAH FP inh	SIAE inh	ABHD4 confirm
CCCCCCSc1cc(-c2nc3ccc(C)cn3c2NCc2ccccc2)ccc1OC	40*	-12	6	14	5	47*
Cc1cccc(C)c1Nc1nnc(SC/C(O)=C(\C#N)c2nc3ccccc3[nH]2)s1	20	17	3	15	3	x
Cc1cccc(-c2cccc3[nH]c4c(c23)CCN2C(=O)[C@H]3[C@H](C)ON(C)[C@H]3C[C@@H]42)c1	5	x	1	x	7	x
O=C(Nc1cc2c3c(c1)CC(=O)N3CCC2)C1CCCCC1	6	-4	-2	5	-3	x
Cc1ccc(O)c(/C=N/NC(=O)Cc2ccc(Cl)cc2)c1	2	8	8	1	1	x
COc1cccc(Nc2ccc(C(=O)O)cc2[N+](=O)[O-])c1	36*	1	9	2	4	47*
O=C1C(=Cc2ccco2)C(=O)c2ccccc21	35*	25	3	28*	3	28
CC(=O)c1c(C(C)=O)c(C)n(-c2ccc(C(=O)O)cc2)c1C	1	-7	2	-1	8	x
CC(C)(C)c1ccc(C(=O)N/C(=C\c2cccc([N+](=O)[O-])c2)C(=O)Nc2cccc(C(=O)O)c2)cc1	33*	-27	1	14	-3	31*
